In ChEMBL document CHEMBL1938268, “Synthesis, characterization and in vitro biological evaluation of some novel diarylsulfonylureas as potential cytotoxic and antimicrobial agents” (Bioorg Med Chem Lett, 2012):
Values after ≈ are worked out from the molar mass of the structure shown.

Key:
Bacillus subtilis = assay: Antibacterial activity against Bacillus subtilis NCIM 2063 after 24 hrs by agar well diffusion assay; format: functional; conditions: NCIM 2063, 24 h
Outline: (§1)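 Agar well diffusion per NCCLS; NCIM standard strains. Nutrient agar seeded with 0.1 mL bacterial suspension in sterile 0.85% saline at 10⁵ CFU/mL. Plates in triplicate, 37 0.5 °C, 24 h. MIC taken as lowest concentration giving complete growth inhibition.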

Pseudomonas aeruginosa = assay: Antibacterial activity against Pseudomonas aeruginosa NCIM 2036 after 24 hrs by agar well diffusion assay; format: functional; conditions: NCIM 2036, 24 h; outline: as §1
Aspergillus oryzae = assay: Antifungal activity against Aspergillus oryzae NCIM 643 after 48 hrs by agar well diffusion assay; format: functional; conditions: NCIM 643, 48 h
Outline: (§2)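 Fungal spore suspensions in sterile distilled water set to final 10⁶ CFU/mL; 0.1 mL spread on Potato-Dextrose-Agar. NCCLS agar well diffusion with NCIM standard strains: 6 mm wells given 0.1 mL compound diluted in 1% DMSO, final 16 to 512 µg/mL. Triplicate plates held 48 h at 28 0.2 °C. MIC is lowest concentration fully inhibiting growth.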

Micrococcus luteus = assay: Antibacterial activity against Micrococcus luteus NCIM 2155 after 24 hrs by agar well diffusion assay; format: functional; conditions: NCIM 2155, 24 h; outline: as §1
Bacillus pumilus = assay: Antibacterial activity against Bacillus pumilus NCIM 2327 after 24 hrs by agar well diffusion assay; conditions: NCIM 2327, 24 h
Penicillium chrysogenum = assay: Antifungal activity against Penicillium chrysogenum NCIM 738 after 48 hrs by agar well diffusion assay; format: functional; conditions: NCIM 738, 48 h; outline: as §2
Proteus vulgaris = assay: Antibacterial activity against Proteus vulgaris NCIM 2813 after 24 hrs by agar well diffusion assay; format: functional; conditions: NCIM 2813, 24 h; outline: as §1
Candida albicans = assay: Antifungal activity against Candida albicans NCIM 3102 after 48 hrs by agar well diffusion assay; format: functional; conditions: NCIM 3102, 48 h; outline: as §2
Aspergillus niger = assay: Antifungal activity against Aspergillus niger NCIM 548 after 48 hrs by agar well diffusion assay; format: functional; conditions: NCIM 548, 48 h; outline: as §2
[1] = Toxicity against Brine shrimp nauplii after 24 hrs; format: organism-based; conditions: artemia salina, in vivo; read-out: ED50
Outline: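 Artemia salina nauplii hatched 38 h in sterile brine (sea salt 38 g/L, pH 8.5) under aeration; 10 nauplii per vial exposed to graded compound concentrations in 5 mL final volume, 37 °C, 24 h under incandescent light. Survivors counted; percent lethality versus vehicle-treated controls; ED50 from probit analysis; podophyllotoxin positive control.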

Staphylococcus aureus = assay: Antibacterial activity against Staphylococcus aureus NCIM 2079 after 24 hrs by agar well diffusion assay; format: functional; conditions: NCIM 2079, 24 h; outline: as §1
Escherichia coli = assay: Antibacterial activity against Escherichia coli NCIM 2065 after 24 hrs by agar well diffusion assay; format: functional; conditions: NCIM 2065, 24 h; outline: as §1
Klebsiella pneumoniae = assay: Antibacterial activity against Klebsiella pneumoniae NCIM 5082 after 24 hrs by agar well diffusion assay; format: functional; conditions: NCIM 5082, 24 h; outline: as §1

Structure (SMILES)	MIC (Bacillus subtilis)	MIC (Pseudomonas aeruginosa)	MIC (Aspergillus oryzae)	MIC (Micrococcus luteus)	MIC (Bacillus pumilus)	MIC (Penicillium chrysogenum)	MIC (Proteus vulgaris)	MIC (Candida albicans)	MIC (Aspergillus niger)	LC50 at 24 h [1]	MIC (Staphylococcus aureus)	MIC (Escherichia coli)	MIC (Klebsiella pneumoniae)
Cc1ccc(S(=O)(=O)NC(=O)Nc2ccccc2C(=O)/C=C/c2cccc([N+](=O)[O-])c2)cc1	256 mg/L (≈ 550 µM)	256 mg/L (≈ 550 µM)	256 mg/L (≈ 550 µM)	256 mg/L (≈ 550 µM)	256 mg/L (≈ 550 µM)	256 mg/L (≈ 550 µM)	256 mg/L (≈ 550 µM)	256 mg/L (≈ 550 µM)	256 mg/L (≈ 550 µM)	44.5 mg/L (≈ 95.5 µM)	256 mg/L (≈ 550 µM)	256 mg/L (≈ 550 µM)	256 mg/L (≈ 550 µM)
C=CCOc1ccc(/C=C/C(=O)c2ccccc2NC(=O)NS(=O)(=O)c2ccc(C)cc2)cc1	32 mg/L (≈ 67.1 µM)	16 mg/L (≈ 33.6 µM)	16 mg/L (≈ 33.6 µM)	32 mg/L (≈ 67.1 µM)	16 mg/L (≈ 33.6 µM)	16 mg/L (≈ 33.6 µM)	16 mg/L (≈ 33.6 µM)	16 mg/L (≈ 33.6 µM)	16 mg/L (≈ 33.6 µM)	6.11 mg/L (≈ 12.8 µM)	16 mg/L (≈ 33.6 µM)	32 mg/L (≈ 67.1 µM)	16 mg/L (≈ 33.6 µM)
Cc1ccc(S(=O)(=O)NC(=O)Nc2ccccc2C(=O)/C=C/c2ccncc2)cc1	128 mg/L (≈ 304 µM)	128 mg/L (≈ 304 µM)	64 mg/L (≈ 152 µM)	64 mg/L (≈ 152 µM)	64 mg/L (≈ 152 µM)	64 mg/L (≈ 152 µM)	64 mg/L (≈ 152 µM)	64 mg/L (≈ 152 µM)	64 mg/L (≈ 152 µM)	16.8 mg/L (≈ 39.9 µM)	64 mg/L (≈ 152 µM)	64 mg/L (≈ 152 µM)	64 mg/L (≈ 152 µM)
Cc1ccc(S(=O)(=O)NC(=O)Nc2ccccc2C(=O)/C=C/c2ccc[nH]2)cc1	256 mg/L (≈ 625 µM)	256 mg/L (≈ 625 µM)	256 mg/L (≈ 625 µM)	256 mg/L (≈ 625 µM)	128 mg/L (≈ 313 µM)	256 mg/L (≈ 625 µM)	256 mg/L (≈ 625 µM)	256 mg/L (≈ 625 µM)	256 mg/L (≈ 625 µM)	32.1 mg/L (≈ 78.4 µM)	128 mg/L (≈ 313 µM)	128 mg/L (≈ 313 µM)	256 mg/L (≈ 625 µM)
Cc1ccc(/C=C/C(=O)c2ccccc2NC(=O)NS(=O)(=O)c2ccc(C)cc2)cc1	256 mg/L (≈ 589 µM)	256 mg/L (≈ 589 µM)	256 mg/L (≈ 589 µM)	256 mg/L (≈ 589 µM)	256 mg/L (≈ 589 µM)	256 mg/L (≈ 589 µM)	256 mg/L (≈ 589 µM)	256 mg/L (≈ 589 µM)	256 mg/L (≈ 589 µM)	15.3 mg/L (≈ 35.2 µM)	128 mg/L (≈ 295 µM)	256 mg/L (≈ 589 µM)	256 mg/L (≈ 589 µM)
Cc1ccc(S(=O)(=O)NC(=O)Nc2ccccc2C(=O)/C=C/c2cccnc2)cc1	128 mg/L (≈ 304 µM)	128 mg/L (≈ 304 µM)	128 mg/L (≈ 304 µM)	128 mg/L (≈ 304 µM)	128 mg/L (≈ 304 µM)	128 mg/L (≈ 304 µM)	128 mg/L (≈ 304 µM)	128 mg/L (≈ 304 µM)	128 mg/L (≈ 304 µM)	14.1 mg/L (≈ 33.4 µM)	128 mg/L (≈ 304 µM)	128 mg/L (≈ 304 µM)	128 mg/L (≈ 304 µM)
Cc1ccc(S(=O)(=O)NC(=O)Nc2ccccc2C(=O)/C=C/c2ccc(Cl)cc2Cl)cc1	16 mg/L (≈ 32.7 µM)	16 mg/L (≈ 32.7 µM)	64 mg/L (≈ 131 µM)	64 mg/L (≈ 131 µM)	32 mg/L (≈ 65.4 µM)	64 mg/L (≈ 131 µM)	64 mg/L (≈ 131 µM)	64 mg/L (≈ 131 µM)	64 mg/L (≈ 131 µM)	8.34 mg/L (≈ 17 µM)	32 mg/L (≈ 65.4 µM)	32 mg/L (≈ 65.4 µM)	64 mg/L (≈ 131 µM)
Cc1ccc(S(=O)(=O)NC(=O)Nc2ccccc2C(=O)/C=C/c2cc(O)ccc2[N+](=O)[O-])cc1	16 mg/L (≈ 33.2 µM)	16 mg/L (≈ 33.2 µM)	64 mg/L (≈ 133 µM)	64 mg/L (≈ 133 µM)	16 mg/L (≈ 33.2 µM)	64 mg/L (≈ 133 µM)	64 mg/L (≈ 133 µM)	32 mg/L (≈ 66.5 µM)	64 mg/L (≈ 133 µM)	18.3 mg/L (≈ 38 µM)	16 mg/L (≈ 33.2 µM)	16 mg/L (≈ 33.2 µM)	64 mg/L (≈ 133 µM)
Cc1ccc(S(=O)(=O)NC(=O)Nc2ccccc2C(=O)/C=C/c2ccccc2)cc1	512 mg/L (≈ 1220 µM)	512 mg/L (≈ 1220 µM)	512 mg/L (≈ 1220 µM)	512 mg/L (≈ 1220 µM)	512 mg/L (≈ 1220 µM)	512 mg/L (≈ 1220 µM)	512 mg/L (≈ 1220 µM)	512 mg/L (≈ 1220 µM)	512 mg/L (≈ 1220 µM)	25 mg/L (≈ 59.5 µM)	512 mg/L (≈ 1220 µM)	512 mg/L (≈ 1220 µM)	512 mg/L (≈ 1220 µM)
Cc1ccc(S(=O)(=O)NC(=O)Nc2ccccc2C(=O)/C=C/c2cccc(Br)c2)cc1	16 mg/L (≈ 32 µM)	32 mg/L (≈ 64.1 µM)	128 mg/L (≈ 256 µM)	16 mg/L (≈ 32 µM)	16 mg/L (≈ 32 µM)	128 mg/L (≈ 256 µM)	16 mg/L (≈ 32 µM)	128 mg/L (≈ 256 µM)	64 mg/L (≈ 128 µM)	4.02 mg/L (≈ 8.05 µM)	64 mg/L (≈ 128 µM)	16 mg/L (≈ 32 µM)	128 mg/L (≈ 256 µM)
COc1ccc(/C=C/C(=O)c2ccccc2NC(=O)NS(=O)(=O)c2ccc(C)cc2)cc1	64 mg/L (≈ 142 µM)	64 mg/L (≈ 142 µM)	128 mg/L (≈ 284 µM)	128 mg/L (≈ 284 µM)	128 mg/L (≈ 284 µM)	128 mg/L (≈ 284 µM)	128 mg/L (≈ 284 µM)	128 mg/L (≈ 284 µM)	128 mg/L (≈ 284 µM)	28.1 mg/L (≈ 62.4 µM)	128 mg/L (≈ 284 µM)	128 mg/L (≈ 284 µM)	128 mg/L (≈ 284 µM)
Cc1ccc(S(=O)(=O)NC(=O)Nc2ccccc2C(=O)/C=C/c2ccc(F)cc2)cc1	16 mg/L (≈ 36.5 µM)	32 mg/L (≈ 73 µM)	64 mg/L (≈ 146 µM)	64 mg/L (≈ 146 µM)	32 mg/L (≈ 73 µM)	64 mg/L (≈ 146 µM)	16 mg/L (≈ 36.5 µM)	64 mg/L (≈ 146 µM)	64 mg/L (≈ 146 µM)	3.96 mg/L (≈ 9.03 µM)	32 mg/L (≈ 73 µM)	32 mg/L (≈ 73 µM)	16 mg/L (≈ 36.5 µM)
Cc1ccc(S(=O)(=O)NC(=O)Nc2ccccc2C(=O)/C=C/c2ccccc2Cl)cc1	64 mg/L (≈ 141 µM)	64 mg/L (≈ 141 µM)	128 mg/L (≈ 281 µM)	128 mg/L (≈ 281 µM)	64 mg/L (≈ 141 µM)	128 mg/L (≈ 281 µM)	128 mg/L (≈ 281 µM)	128 mg/L (≈ 281 µM)	128 mg/L (≈ 281 µM)	12.8 mg/L (≈ 28.1 µM)	64 mg/L (≈ 141 µM)	64 mg/L (≈ 141 µM)	128 mg/L (≈ 281 µM)
